# Results published in ChEMBL document CHEMBL1667760, “Synthesis and biological evaluation of 3,5-diaryl isoxazoline/isoxazole linked 2,3-dihydroquinazolinone hybrids as anticancer agents” (2011).
# Calls of active or inactive are those of the source. The calls are words filed in the database; no cut-off is given here.
# What was measured:
# K562 = test: Cytotoxicity against human K562 cells after 48 hrs by sulforhodamine B assay; type: functional; details: K562, 48 h
# In short: (§1)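 Run by the NCI 60-cell-line screen. A one-dose pre-test was done first, followed by the main test over a 5-log dose range (10^-4 to 10^-8 M). Results are reported as log molar GI50 (50% net growth inhibition), TGI (total growth inhibition) and LC50 (50% net cell death), with mean-graph midpoints across all lines.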
# MCF7 [1] = test: Cell cycle arrest in human MCF7 cells assessed as accumulation at G2/M phase at 5 uM after 24 hrs using propidium iodide staining by flow cytometry relative to control; type: functional
# In short: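 MCF-7 cells were seeded at 5×10^5 per 60 mm dish and grown 24 h. They were then exposed to 5 uM compound for a further 24 h, with untreated control cells alongside. Cells were trypsinised, fixed in ice-cold 70% ethanol (4 °C, 30 min), treated with 1 mg/ml RNase A (37 °C, 30 min) and stained with propidium iodide/citrate/Triton solution. DNA content was read by flow cytometry on 20,000 events.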
# ACHN = test: Cytotoxicity against human ACHN cells after 48 hrs by sulforhodamine B assay; type: functional; in short: as §1
# LOX IMVI = test: Cytotoxicity against human LOXIMVI cells after 48 hrs by sulforhodamine B assay; type: functional; in short: as §1
# U-251 = test: Cytotoxicity against human U251 cells after 48 hrs by sulforhodamine B assay; type: functional; details: U-251, 48 h
# In short: (§2)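 NCI 60-cell-line panel screen of human tumor lines: a one-dose pre-test, then the main test over a 5-log range (10^-4–10^-8 M). GI50, TGI and LC50 are reported as log molar concentrations for 50% net growth inhibition, total growth inhibition and 50% net cell death. Mean graph midpoints are also calculated.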
# OVCAR-5 = test: Cytotoxicity against human OVCAR5 cells after 48 hrs by sulforhodamine B assay; type: functional; details: OVCAR-5, 48 h; in short: as §1
# OVCAR-4 = test: Cytotoxicity against human OVCAR4 cells after 48 hrs by sulforhodamine B assay; type: functional; details: OVCAR-4, 48 h; in short: as §1
# [2] = Cytotoxicity against human Hs 578T cells after 48 hrs by sulforhodamine B assay; type: functional; in short: as §1
# SK-MEL-28 = test: Cytotoxicity against human SK-MEL-28 cells after 48 hrs by sulforhodamine B assay; type: functional; details: SK-MEL-28, 48 h; in short: as §1
# OVCAR-8 = test: Cytotoxicity against human OVCAR8 cells after 48 hrs by sulforhodamine B assay; type: functional; details: OVCAR-8, 48 h; in short: as §1
# OVCAR-3 = test: Cytotoxicity against human OVCAR3 cells after 48 hrs by sulforhodamine B assay; type: functional; details: OVCAR-3, 48 h; in short: as §1
# SR = test: Cytotoxicity against human SR cells after 48 hrs by sulforhodamine B assay; type: functional; in short: as §2
# SF-295 = test: Cytotoxicity against human SF295 cells after 48 hrs by sulforhodamine B assay; type: functional; details: SF-295, 48 h; in short: as §1
# HCT-116 = test: Cytotoxicity against human HCT116 cells after 48 hrs by sulforhodamine B assay; type: functional; details: HCT-116, 48 h; in short: as §1
# NCI-H522 = test: Cytotoxicity against human NCI-H522 cells after 48 hrs by sulforhodamine B assay; type: functional; details: NCI-H522, 48 h; in short: as §1
# MCF7 [3] = test: Reduction of CDK1 expression in human MCF7 cells at 5 uM after 24 hrs by Western blotting; type: functional, cell-based
# In short: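 MCF-7 cells, kept in DMEM with 10% fetal calf serum at 37 °C under 5% CO2, treated 24 h. Lysis in ice-cold RIPA with protease inhibitors; Bradford quantitation; 30 µg protein per lane on 12% SDS-PAGE, then PVDF. Primary antibodies (1:500) at 4 °C overnight; HRP secondary (1:2000); chemiluminescence detection; β-actin loading control.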
# HCC 2998 = test: Cytotoxicity against human HCC2998 cells after 48 hrs by sulforhodamine B assay; type: functional; details: HCC 2998, 48 h; in short: as §1
# HCT-15 = test: Cytotoxicity against human HCT15 cells after 48 hrs by sulforhodamine B assay; type: functional; details: HCT-15, 48 h; in short: as §1
# UO-31 = test: Cytotoxicity against human UO31 cells after 48 hrs by sulforhodamine B assay; type: functional; details: UO-31, 48 h; in short: as §2
# EKVX = test: Cytotoxicity against human EKVX cells after 48 hrs by sulforhodamine B assay; type: functional
# In short: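 Run by the NCI 60 human tumour cell line screen. A one-dose pre-test across sixty lines came first. The main test then used a 5-log dose range (10^-4–10^-8 M). Values derived per cell line were GI50 (log molar concentration for 50% net growth inhibition), TGI (total growth inhibition) and LC50 (50% net cell death).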
# SF-539 = test: Cytotoxicity against human SF539 cells after 48 hrs by sulforhodamine B assay; type: functional; details: SF-539, 48 h; in short: as §1
# [4] = read-out: pLC50 (the source's name) (converted)
smiles,measurement,setting,value
COc1cc(C2NC(=O)c3ccccc3N2)ccc1OCCCCCOc1c(OC)cc(C2=NOC(c3cc(OC)c(OC)c(OC)c3)C2)cc1OC (stereo not drawn),GI50,K562,0.501 µM
same,CC50,K562; [4],> 100 µM
same,TGI,K562; read-out: pTGI,> 100 µM
same,Activity,MCF7 [1],43.9%
same,GI50,ACHN,0.324 µM
same,CC50,ACHN; [4],> 100 µM
same,TGI,ACHN; read-out: pTGI,> 100 µM
same,GI50,LOX IMVI,14.1 µM
same,CC50,LOX IMVI; [4],> 100 µM
same,TGI,LOX IMVI; read-out: pTGI,> 100 µM
same,GI50,U-251,15.1 µM
same,CC50,U-251; [4],> 100 µM
same,TGI,U-251; read-out: pTGI,> 100 µM
same,GI50,OVCAR-5,36.3 µM
same,CC50,OVCAR-5; [4],> 100 µM
same,TGI,OVCAR-5; read-out: pTGI,> 100 µM
same,GI50,OVCAR-4,0.355 µM
same,CC50,OVCAR-4; [4],> 100 µM
same,TGI,OVCAR-4; read-out: pTGI,> 100 µM
same,GI50,[2],16.6 µM
same,CC50,[2]; [4],> 100 µM
same,TGI,[2]; read-out: pTGI,> 100 µM
same,GI50,SK-MEL-28,5.25 µM
same,CC50,SK-MEL-28; [4],> 100 µM
same,TGI,SK-MEL-28; read-out: pTGI,> 100 µM
same,LC50,OVCAR-8,> 100 µM
same,GI50,OVCAR-8; read-out: pGI50 (converted),24.5 µM
same,TGI,OVCAR-8; read-out: pTGI,> 100 µM
same,GI50,OVCAR-3,12.9 µM
same,CC50,OVCAR-3; [4],> 100 µM
same,TGI,OVCAR-3; read-out: pTGI (converted),63.1 µM
same,GI50,SR,0.955 µM
same,CC50,SR; [4],> 100 µM
same,TGI,SR; read-out: pTGI,> 100 µM
same,GI50,SF-295,0.398 µM
same,CC50,SF-295; [4],> 100 µM
same,TGI,SF-295; read-out: pTGI,> 100 µM
same,GI50,HCT-116,0.708 µM
same,CC50,HCT-116; [4],> 100 µM
same,TGI,HCT-116; read-out: pTGI (converted),40.7 µM
same,GI50,NCI-H522,10.7 µM
same,CC50,NCI-H522; [4],93.3 µM
same,TGI,NCI-H522; read-out: pTGI (converted),31.6 µM
same,Activity,MCF7 [3],Active
same,GI50,HCC 2998,19.1 µM
same,CC50,HCC 2998; [4],> 100 µM
same,TGI,HCC 2998; read-out: pTGI (converted),52.5 µM
same,GI50,HCT-15,0.708 µM
same,CC50,HCT-15; [4],> 100 µM
same,TGI,HCT-15; read-out: pTGI,> 100 µM
same,GI50,UO-31,10.7 µM
same,CC50,UO-31; [4],> 100 µM
same,TGI,UO-31; read-out: pTGI,> 100 µM
same,CC50,EKVX; [4],> 100 µM
same,TGI,EKVX; read-out: pTGI,> 100 µM
same,GI50,SF-539,17.8 µM
same,CC50,SF-539; [4],> 100 µM
same,TGI,SF-539; read-out: pTGI (converted),89.1 µM
